ChEMBL document CHEMBL1155578, “In vitro antiinflammatory effects of neolignan woorenosides from the rhizomes of Coptis japonica” (J Nat Prod, 2000)

Columns and labels:
Splenocyte = assay: Inhibition of Concanavalin A-stimulated cell proliferation in mouse splenocytes after 48 hrs by MTT assay; assay type: functional, cell-based
Summary of the method: (§1)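 Splenocytes came from BALB/c male mice (eight weeks old); red cells were lysed with NH4Cl-Tris. Cells were cultured at 5×10^6 cells/mL with Con A (1 µg/mL) and compounds for 48 h. Results are mean ± SEM of four observations.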

[1] = Inhibition of IL2-dependent mouse CTLL2 cell proliferation after 48 hrs by MTT assay; assay type: functional, cell-based; settings: CTLL-2, 48 h
Summary of the method: (§2)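 CTLL-2 cells were washed free of IL-2 and FBS, then resuspended at 5×10^5 cells/mL in growth medium without IL-2. They were incubated with compounds plus IL-2 (50 U/mL) for 48 h at 37 °C and 5% CO2. Proliferation was read by MTT assay. Results are mean ± SEM of four observations.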

RAW264.7 [2] = assay: Antiinflammatory activity against mouse RAW264.7 assessed as inhibition of LPS-induced NO production after 24 hrs; assay type: functional, cell-based; settings: RAW264.7, 24 h
Summary of the method: (§3)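 RAW264.7 cells were plated at 1×10^6 cells/mL and held 18 h. Compounds were then added with LPS (1 µg/mL) for lines 1 and 3, or IFN-γ (50 U/mL) for line 2, and incubated 24 h. Supernatant nitrite was measured with Griess reagent (10 min, room temperature) at OD550 against a sodium nitrite standard curve. Detection limit was 0.5 µM. Results are mean ± SEM of four observations run in triplicate.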

RAW264.7 [3] = assay: Antiinflammatory activity against mouse RAW264.7 assessed as inhibition of IFN-gamma-induced NO production after 24 hrs; assay type: functional, cell-based; settings: RAW264.7, 24 h
Summary of the method: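 RAW264.7 mouse macrophages kept in RPMI 1640 with 10% FBS and antibiotics, 37 °C, 5% CO2. Cells pre-cultured 18 h at 1×10^6 cells/mL, then given graded compound concentrations plus IFN-γ (50 U/mL) for 24 h. Supernatant nitrite read by Griess reagent (10 min, room temperature) at OD550, quantified against a sodium nitrite standard curve. Mean ± SEM, four separate observations in triplicate.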

RAW264.7 [4] = assay: Antiinflammatory activity against mouse RAW264.7 cells assessed as inhibition of LPS-induced TNFalpha production after 4 hrs by ELISA; assay type: functional, cell-based; settings: RAW264.7, 4 h
Summary of the method: (§4)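 Compounds were dissolved in vehicle (propylene glycol/ethanol/DMSO), kept at ≤0.1% final, and added with LPS (1 µg/mL) for 4 h. Supernatant TNF-α was measured by mouse TNF-α ELISA. Results are mean ± SEM of four observations in triplicate.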

RAW264.7 [5] = assay: Antiinflammatory activity against mouse RAW264.7 cells assessed as inhibition of LPS-induced TNFalpha production at 80 uM after 4 hrs by ELISA; assay type: functional; settings: RAW264.7, 4 h
Summary of the method: as §4, with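 “RAW264.7 cells (2×10^6 cells/mL) were pre-incubated 18 h in RPMI 1640 with 10% FBS. Compounds” for “Compounds”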

RAW264.7 [6] = assay: Antiinflammatory activity against mouse RAW264.7 cells assessed as inhibition of LPS-induced NO production at 80 uM after 24 hrs; assay type: functional; settings: RAW264.7, 24 h; summary of the method: as §3
[7] = Antiinflammatory activity against mouse splenocytes assessed as inhibition of ConA-stimulated proliferation at 80 uM after 48 hrs by MTT assay; assay type: functional; settings: Splenocyte; summary of the method: as §1
[8] = Inhibition of IL2-dependent mouse CTLL2 cell proliferation at 80 uM after 48 hrs by MTT assay; assay type: functional; settings: CTLL-2, 48 h; summary of the method: as §2
RAW264.7 [9] = assay: Antiinflammatory activity against mouse RAW264.7 cells assessed as inhibition of IFN-gamma-induced NO production at 20 uM after 24 hrs; assay type: functional; parameters: scale not given: the % may be the effect or the level left; summary of the method: as §3
SUP-T1 = assay: Cytotoxicity against human Sup-T1 cells at 80 uM after 48 hrs by MTT assay; settings: SUP-T1, 48 h

`C/C(O)=C(\C#N)C(=O)Nc1ccc(C(F)(F)F)cc1` [TERIFLUNOMIDE] showed an IC50 (Splenocyte) of 6.7 µM and an IC50 [1] of 11.2 µM.

`COC(=O)[C@@H](N)CCCNC(=N)N[N+](=O)[O-]` [L-NAME] gave an IC50 (RAW264.7 [2]) of 193 µM and an IC50 (RAW264.7 [3]) of 116 µM.

For `C[C@]12C=CC(=O)C=C1CC[C@@H]1[C@@H]2[C@@H](O)C[C@@]2(C)[C@H]1CC[C@]2(O)C(=O)CO` [PREDNISOLONE], the IC50 (RAW264.7 [4]) was 25.4 µM.

`CC(=O)CCCCn1c(=O)c2c(ncn2C)n(C)c1=O` [PENTOXIFYLLINE] gave an IC50 (RAW264.7 [4]) of 247 µM.

For `N[C@H]1CONC1=O` [LEVCYCLOSERINE], the IC50 (Splenocyte) was 3.5 µM.

In the case of `CCCC(=O)Nc1ncnc2c1ncn2[C@@H]1O[C@@H]2COP(=O)(O)O[C@H]2[C@H]1OC(=O)CCC` [BUCLADESINE], the IC50 (RAW264.7 [4]) is reported as 28.9 µM and the IC50 [1] is reported as 576 µM.

Work on `COc1cc([C@@H]2Oc3c(OC)cc(/C=C/CO[C@@H]4O[C@H](CO)[C@@H](O)[C@H](O)[C@H]4O)cc3[C@H]2CO)cc(OC)c1OC` [WOORENOSIDE I] yielded an inhibition at 80 µM (RAW264.7 [5]) of 15.4%, an inhibition at 80 µM (RAW264.7 [6]) of 34.7% and an inhibition at 80 µM [7] of 24.8%. It also gave an inhibition at 80 µM [8] of -5.4%, an Activity (RAW264.7 [9]) of 8.5% and an inhibition at 80 µM (SUP-T1) of 32.1%.
